The source made the active and inactive calls. No cut-off for these calls is given here.
Experiments:
Trypanosoma cruzi = experiment: Antiparasitic activity against GFP-expressing Trypanosoma cruzi Tulahuen amastigote formss infected in cardiomyocytes assessed as reduction in rate of parasite multiplication within infected cardiomyocytes measured at 72 hrs post infection by fluorescence microscopy; type: functional, organism-based
Method in brief: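 GFP-expressing trypomastigotes (Tulahuen or Y strain) infect cardiomyocyte monolayers at 10 parasites per cell, in DMEM + 10% FBS. Unbound parasites are washed off. At 24 h of infection, inhibitors at 0.5–25 nM in DMSO/DMEM are added and cultured 48 h. Read-out is at 72 h post-infection as GFP fluorescence (RFU) after PBS wash; microscopy uses paraformaldehyde fixation, DAPI and phalloidin stain. Triplicate.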

Mus musculus [1] = experiment: Toxicity in Swiss Webster mouse assessed as effect on skin at 200 mg/kg, po administered as single dose measured after 48 hrs; type: organism-based; conditions: in vivo
Method in brief: (§1)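 Swiss Webster mice (21–23 g, n=3) get a single oral 200 mg/kg dose, given as in the PK study. They are inspected for toxic and sub-toxic signs per OECD guidelines (behaviour, motility, neurological state, skin, fur), and body weight is tracked 0–48 h. At 48 h, mice are euthanized and organ weights are normalized to body weight. Blood is taken for haematology and plasma biochemistry.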

[2] = Maximum plasma concentration in BALB/c mouse at 25 mg/kg, po via gavage by […]; type: ADME, organism-based; parameters: dose 25 mg/kg, route oral
Method in brief: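 Single oral gavage dose of 25 mg/kg in BALB/c mice; blood sampled at 1, 2, 4, 6, 10, 16, 24 h. Plasma is diluted in PBS with ketoconazole internal standard, extracted with 80% acetonitrile, dried and redissolved. Analysed by reversed-phase HPLC with UV at 291/250 nm, 0.1 μM detection limit. Lifetime is time until undetectable.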

Mus musculus [3] = experiment: Toxicity in Swiss Webster mouse assessed as effect on kidney weight at 200 mg/kg, po administered as single dose measured after 48 hrs; type: organism-based; conditions: in vivo; method in brief: as §1
Mus musculus [4] = experiment: Toxicity in Swiss Webster mouse assessed as effect on lung weight at 200 mg/kg, po administered as single dose measured after 48 hrs; type: organism-based; conditions: in vivo; method in brief: as §1
[5] = molecular target: Putative lanosterol 14-alpha-demethylase (Leishmania infantum) (UniProt A2TEF2); experiment: Inhibition of Leishmania infantum CYP51 expressed in Escherichia coli using [3-3H]-obtusifoliol as substrate after 60 mins by LC-MS analysis
Chain of Putative lanosterol 14-alpha-demethylase (Leishmania infantum) (A2TEF2 1-480): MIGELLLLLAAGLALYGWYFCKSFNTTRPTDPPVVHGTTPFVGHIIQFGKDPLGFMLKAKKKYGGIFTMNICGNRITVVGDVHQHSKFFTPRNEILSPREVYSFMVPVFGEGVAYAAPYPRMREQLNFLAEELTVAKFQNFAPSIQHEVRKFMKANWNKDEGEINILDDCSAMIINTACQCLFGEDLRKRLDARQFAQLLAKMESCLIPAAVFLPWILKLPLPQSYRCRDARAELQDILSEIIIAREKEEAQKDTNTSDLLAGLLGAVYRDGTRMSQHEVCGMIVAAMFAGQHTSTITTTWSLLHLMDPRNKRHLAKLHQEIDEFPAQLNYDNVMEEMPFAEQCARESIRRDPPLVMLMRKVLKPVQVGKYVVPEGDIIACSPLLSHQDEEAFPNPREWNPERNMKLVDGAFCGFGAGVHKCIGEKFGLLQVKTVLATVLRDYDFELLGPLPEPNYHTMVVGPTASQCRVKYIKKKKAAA
Method in brief: (§2)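 Reconstituted reaction: 1 μM purified CYP51, 2 μM T. brucei NADPH-P450 reductase, 100 μM dilauroylphosphatidylcholine, isocitrate dehydrogenase/isocitrate regeneration, 50 mM K phosphate pH 7.2, 10% glycerol. [3-3H]sterol substrate at 50 μM final (eburicol for T. cruzi; obtusifoliol for T. brucei and L. infantum) with inhibitor at 1.1 μM final. Preincubate 60 s at 37 °C, start with 100 μM NADPH, run 60 min, EtOAc extraction. Gives % inhibition of 14α-demethylation, triplicate, mean ± SD.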

[6] = Hepatic clearance in human liver microsomes at 1 uM preincubated for 5 mins followed by NADPH addition and measured after 45 mins by LC/MS/MS analysis; type: ADME, microsome
Mus musculus [7] = experiment: Toxicity in Swiss Webster mouse assessed as effect on body weight at 200 mg/kg, po administered as single dose measured after 48 hrs; type: organism-based; conditions: in vivo; method in brief: as §1
Mus musculus [8] = experiment: Toxicity in Swiss Webster mouse assessed as effect on motility at 200 mg/kg, po administered as single dose measured after 48 hrs; type: organism-based; conditions: in vivo; method in brief: as §1
[9] = Half life in CD1 mouse liver microsomes at 1 uM preincubated for 5 mins followed by NADPH addition and measured by LC/MS/MS analysis; type: ADME, microsome; conditions: mouse, microsomes, 1 µM
[10] = Drug uptake in BALB/c mouse liver at 25 mg/kg, po via gavage measured after 4 hrs post dose by […]; type: ADME, organism-based; conditions: read-out: Drug uptake
Method in brief: (§3)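 BALB/c mice get a single oral gavage dose of 25 mg/kg; tissues are collected 4 h post-dose. About 100 mg tissue is diluted 5-fold in PBS and homogenized. Homogenate is extracted as for plasma (ketoconazole internal standard, acetonitrile extraction) and quantified by HPLC-UV at 291 nm, 0.1 μM detection limit, n=2.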

[11] = Intrinsic clearance in human liver microsomes at 1 uM preincubated for 5 mins followed by NADPH addition and measured after 45 mins by LC/MS/MS analysis; type: ADME, microsome; conditions: read-out: CLH
Mus musculus [12] = experiment: Toxicity in Swiss Webster mouse assessed as effect on spleen weight at 200 mg/kg, po administered as single dose measured after 48 hrs; type: organism-based; conditions: in vivo; method in brief: as §1
[13] = Drug uptake in BALB/c mouse blood at 25 mg/kg, po via gavage measured after 4 hrs post dose by […]; type: ADME, organism-based; conditions: read-out: Drug uptake; method in brief: as §3
[14] = molecular target: Sterol 14-alpha demethylase (Trypanosoma cruzi (strain CL Brener)) (UniProt Q7Z1V1); experiment: Inhibition of Trypanosoma cruzi Y CYP51 expressed in Escherichia coli using [3-3H]-eburicol as substrate after 60 mins by LC-MS analysis; method in brief: as §2
Chain of Sterol 14-alpha demethylase (Trypanosoma cruzi (strain CL Brener)) (Q7Z1V1 whole entry, looked up): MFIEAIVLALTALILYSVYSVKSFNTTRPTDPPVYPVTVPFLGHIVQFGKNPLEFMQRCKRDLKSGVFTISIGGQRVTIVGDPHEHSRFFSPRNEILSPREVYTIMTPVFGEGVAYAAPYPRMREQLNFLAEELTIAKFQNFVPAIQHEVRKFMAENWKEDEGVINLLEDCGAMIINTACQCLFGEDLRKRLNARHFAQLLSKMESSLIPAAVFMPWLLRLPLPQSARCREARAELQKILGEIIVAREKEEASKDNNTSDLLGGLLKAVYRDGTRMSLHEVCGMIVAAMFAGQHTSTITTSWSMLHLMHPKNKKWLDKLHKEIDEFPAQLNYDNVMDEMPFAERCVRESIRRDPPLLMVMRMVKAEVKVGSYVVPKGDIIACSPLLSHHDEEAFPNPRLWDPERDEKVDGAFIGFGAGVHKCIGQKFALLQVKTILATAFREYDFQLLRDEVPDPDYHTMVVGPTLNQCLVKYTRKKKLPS

Mus musculus [15] = experiment: Toxicity in Swiss Webster mouse assessed as alteration in body to organ ratio at 200 mg/kg, po administered as single dose measured after 48 hrs; type: organism-based; conditions: in vivo; method in brief: as §1
[16] = Intrinsic clearance in Sprague-Dawley rat liver microsomes at 1 uM preincubated for 5 mins followed by NADPH addition and measured after 45 mins by LC/MS/MS analysis; type: ADME, microsome; conditions: read-out: CLH
[17] = Hepatic clearance in Sprague-Dawley rat liver microsomes at 1 uM preincubated for 5 mins followed by NADPH addition and measured after 45 mins by LC/MS/MS analysis; type: ADME, microsome
Method in brief: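 Pooled liver microsomes at 0.5 mg/mL: human (mixed gender), male Sprague-Dawley rat, or male CD-1 mouse, with test compound at 1 μM, triplicate. In vitro t1/2 is scaled to CLint (45 mg microsomes/g liver; 45 g liver/kg scaling factor). CLhep uses well-stirred model with hepatic blood flow 21 (human), 70 (rat), 90 (mouse) mL/min/kg.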

Mus musculus [18] = experiment: Toxicity in Swiss Webster mouse at 200 mg/kg, po administered as single dose measured after 48 hrs measured at 48 hrs post dose; type: organism-based; conditions: in vivo; method in brief: as §1
[19] = Hepatic clearance in CD1 mouse liver microsomes at 1 uM preincubated for 5 mins followed by NADPH addition and measured after 45 mins by LC/MS/MS analysis; type: ADME, microsome
[20] = Lipophilicity, log P of the compound; type: physicochemical; conditions: octanol/water
[21] = molecular target: Putative lanosterol 14-alpha-demethylase (Leishmania infantum, UniProt A2TEF2); experiment: Binding affinity to Leishmania infantum CYP51 expressed in Escherichia coli
Chain of Putative lanosterol 14-alpha-demethylase (A2TEF2 whole entry): as the sequence (A2TEF2 1-480) above
Method in brief: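 Purified E. coli-expressed L. infantum CYP51 at 0.5 μM is titrated with ligand at 0.1–1 μM in 5 cm path cuvettes. Difference-spectrum absorbance change Δ(A430−A411) is plotted against ligand concentration. Apparent Kd comes from a Morrison (quadratic) tight-binding fit by nonlinear regression.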

Mus musculus [22] = experiment: Toxicity in Swiss Webster mouse assessed as effect on animal behavior at 200 mg/kg, po administered as single dose measured after 48 hrs; type: organism-based; conditions: in vivo; method in brief: as §1
Mus musculus [23] = experiment: Toxicity in Swiss Webster mouse assessed as effect on heart weight at 200 mg/kg, po administered as single dose measured after 48 hrs; type: organism-based; conditions: in vivo; method in brief: as §1
[24] = Drug uptake in BALB/c mouse lungs at 25 mg/kg, po via gavage measured after 4 hrs post dose by […]; type: ADME, organism-based, Lung; conditions: read-out: Drug uptake; method in brief: as §3
Mus musculus [25] = experiment: Toxicity in Swiss Webster mouse assessed as effect on fur profile at 200 mg/kg, po administered as single dose measured after 48 hrs; type: organism-based; conditions: in vivo; method in brief: as §1

O=C(N[C@@H](Cn1ccnc1)c1c(F)cc(-c2ccc(F)cc2)cc1F)c1ccc(-c2nnc(-c3ccccc3)o2)cc1
EC50 (Trypanosoma cruzi): 0.0005 µM | Activity (Mus musculus [1]): Non-Toxic | Cmax [2]: 25 µM | Activity (Mus musculus [3]): Non-Toxic | Activity (Mus musculus [4]): Non-Toxic | inhibition [5]: Active | CLhep predicted at 1 µM [6]: 10.1 mL/min/kg | Activity (Mus musculus [7]): Non-Toxic | Activity (Mus musculus [8]): Non-Toxic | t1/2 [9]: 23 min | concentration at 4 h [10]: 120 µM | CLint scaled at 1 µM [11]: 19.4 mL/min/kg | Activity (Mus musculus [12]): Non-Toxic | concentration at 4 h [13]: 25 µM | inhibition [14]: Active | Activity (Mus musculus [15]): Non-Toxic | CLint scaled at 1 µM [16]: 55.8 mL/min/kg | CLhep predicted at 1 µM [17]: 31.1 mL/min/kg | NOAEL (Mus musculus [18]): > 200 mg/kg | CLhep predicted at 1 µM [19]: 65.2 mL/min/kg | logP [20]: 5.6 | Kd [21]: 0.024 µM | Activity (Mus musculus [22]): Non-Toxic | Activity (Mus musculus [23]): Non-Toxic | concentration at 4 h [24]: 57 µM | Activity (Mus musculus [25]): Non-Toxic

— ChEMBL document CHEMBL4257584, “Sterol 14α-Demethylase Structure-Based Optimization of Drug Candidates for Human Infections with the Protozoan Trypanosomatidae” (J Med Chem, 2018)
